Test results from ChEMBL document CHEMBL1124603, “Renin inhibitors. Synthesis of transition-state analogue inhibitors containing phosphorus acid derivatives at the scissile bond” (J Med Chem, 1989).
Starred links: 1 amine or outer side, 2 acyl side, 3 side chain; linkers in the order of their positions; H or OH if unused. Non-standard residues stand in square brackets, D forms with d. Residues, ends and D or L forms follow the SMILES beside them. ξ: configuration not given here. *: point of attachment. ξLeuψ(P(O)(OH)CH2)ξVal = CC(C)CC(N[*:1])P(=O)(O)CC(C(=O)[*:2])C(C)C; X1 = CC(C)CC(N[*:1])P(=O)(O)C[C@@H](C(=O)[*:2])C(C)C; X2 = CC(C)CC(N[*:1])P(=O)(O)CCC(=O)[*:2]; X3 = CC(C)CC(N[*:1])P(=O)(O)CC(=O)[*:2]; NMeH = CN[C@@H](Cc1c[nH]cn1)C(=O)O; NMeF = CN[C@@H](Cc1ccccc1)C(=O)O; ξR = N=C(N)NCCCC(N)C(=O)O; Cbz = O=C(OCc1ccccc1)*; Boc = CC(C)(C)OC(=O)*; OtBu = CC(C)(C)O*

Each compound was assayed against T1, Renin (Homo sapiens, UniProt P00797) (assay: In vitro inhibition against human plasma renin at pH 7.2 was determined).
T1 sequence (P00797 whole entry): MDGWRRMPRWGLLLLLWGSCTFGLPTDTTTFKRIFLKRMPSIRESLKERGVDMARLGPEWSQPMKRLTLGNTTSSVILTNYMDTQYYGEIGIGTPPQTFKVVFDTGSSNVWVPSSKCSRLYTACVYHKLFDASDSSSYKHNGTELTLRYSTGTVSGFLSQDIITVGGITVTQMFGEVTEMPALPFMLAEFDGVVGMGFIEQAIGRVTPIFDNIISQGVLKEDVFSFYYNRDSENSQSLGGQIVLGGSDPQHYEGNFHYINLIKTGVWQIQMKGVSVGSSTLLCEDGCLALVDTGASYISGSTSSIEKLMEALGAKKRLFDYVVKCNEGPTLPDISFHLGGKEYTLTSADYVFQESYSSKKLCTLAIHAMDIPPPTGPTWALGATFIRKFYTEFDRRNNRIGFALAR
Type: cell-free
Summary of the method: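 Human plasma renin activity assayed in vitro at pH 7.2 with the synthetic peptides added. IC50 is the peptide concentration that lowered plasma renin activity by 50%.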

**Q.** How did the IC50 turn out when `CC(C)CC(NC(=O)[C@H](Cc1c[nH]cn1)NC(=O)[C@H](Cc1ccccc1)NC(=O)[C@H]1CCCN1C(=O)OCc1ccccc1)P(=O)(O)O` (some centres not stated) was run?
**A.** 6.4 µM

**Q.** `CC[C@H](C)[C@H](NC(=O)CCP(=O)(O)[C@@H](CC(C)C)NC(=O)[C@H](Cc1c[nH]cn1)NC(=O)[C@H](Cc1ccccc1)NC(=O)[C@H]1CCCN1C(=O)[C@H](CCCN=C(N)N)NC(=O)[C@H](CCCN=C(N)N)NC(=O)OCc1ccccc1)C(=O)N[C@@H](Cc1c[nH]cn1)C(N)=O` was tested. Which IC50 did it give?
**A.** 10 µM

**Q.** With `CC[C@H](C)[C@H](NC(=O)[C@@H](CP(=O)(O)[C@@H](CC(C)C)NC(=O)[C@H](Cc1c[nH]cn1)NC(=O)[C@H](Cc1ccccc1)NC(=O)[C@H]1CCCN1C(=O)[C@H](CCCN=C(N)N)NC(=O)[C@H](CCCN=C(N)N)NC(=O)OCc1ccccc1)C(C)C)C(=O)N[C@@H](Cc1c[nH]cn1)C(N)=O` as the compound, how does the IC50 read?
**A.** 0.1 µM

**Q.** How did the IC50 turn out when `COC(=O)C(CP(=O)(O)C(CC(C)C)NC(=O)CC(O)C(CC(C)C)NC(=O)[C@H](Cc1cnc[nH]1)NC(=O)[C@H](Cc1ccccc1)NC(=O)OCc1ccccc1)C(C)C` (some centres not stated) was run?
**A.** > 30 µM

**Q.** Which IC50 does the source give for `COC(=O)CC(O)[C@H](CC(C)C)NC(=O)[C@H](C)NC(=O)C(CP(=O)(O)C(CC(C)C)NC(=O)[C@H](Cc1c[nH]cn1)NC(=O)[C@H](Cc1ccccc1)NC(=O)[C@H]1CCCN1C(=O)OCc1ccccc1)C(C)C` (some centres not stated) here?
**A.** 0.9 µM

**Q.** For `CC[C@H](C)[C@H](NC(=O)C(CP(=O)(O)C(CC(C)C)NC(=O)[C@H](Cc1cnc[nH]1)NC(=O)[C@H](Cc1ccccc1)NC(=O)[C@H]1CCCN1C(=O)[C@H](Cc1cnc[nH]1)NC(=O)[C@H]1CCCN1)C(C)C)C(=O)N[C@@H](Cc1cnc[nH]1)C(=O)N[C@@H](CCCCN)C(=O)O` (some centres not stated), which IC50 is on record?
**A.** 0.07 µM

**Q.** Which IC50 does the source give for `CC[C@H](C)[C@H](NC(=O)C(CP(=O)(O)C(CC(C)C)NC(=O)[C@H](Cc1cnc[nH]1)NC(=O)[C@H](Cc1ccccc1)NC(=O)[C@H]1CCCN1C(=O)OCc1ccccc1)C(C)C)C(=O)N[C@@H](Cc1cnc[nH]1)C(N)=O` (some centres not stated) here?
**A.** 0.6 µM

**Q.** For `CC(C)CC(NC(=O)[C@H](Cc1cnc[nH]1)NC(=O)[C@H](Cc1ccccc1)NC(=O)[C@H]1CCCN1C(=O)OCc1ccccc1)[PH](=O)O` (some centres not stated), which IC50 is on record?
**A.** > 30 µM

**Q.** For `CC[C@H](C)[C@H](NC(=O)C(CP(=O)(O)C(CC(C)C)NC(=O)[C@H](Cc1ccccc1)NC(=O)[C@H](Cc1ccccc1)NC(=O)OC(C)(C)C)C(C)C)C(=O)N[C@@H](Cc1cnc[nH]1)C(N)=O` (some centres not stated) (Boc-FF[ξLeuψ(P(O)(OH)CH2)ξVal]IH-NH2), which IC50 is on record?
**A.** 6 µM

**Q.** With `CC[C@H](C)[C@H](NC(=O)C(CP(=O)(O)C(CC(C)C)NC(=O)[C@H](Cc1ccccc1)N(C)C(=O)[C@H](Cc1ccccc1)NC(=O)OC(C)(C)C)C(C)C)C(=O)N[C@@H](Cc1c[nH]cn1)C(N)=O` (some centres not stated) (Boc-F[NMeF][ξLeuψ(P(O)(OH)CH2)ξVal]IH-NH2) as the compound, how does the IC50 read?
**A.** > 30 µM

**Q.** `CC[C@H](C)[C@H](NC(=O)C(CP(=O)(O)C(CC(C)C)NC(=O)[C@H](Cc1c[nH]cn1)N(C)C(=O)[C@H](Cc1ccccc1)NC(=O)OC(C)(C)C)C(C)C)C(=O)N[C@@H](Cc1c[nH]cn1)C(N)=O` (some centres not stated) (Boc-F[NMeH][ξLeuψ(P(O)(OH)CH2)ξVal]IH-NH2) was tested. Which IC50 did it give?
**A.** > 30 µM

**Q.** For `CC[C@H](C)[C@H](NC(=O)[C@H](CP(=O)(O)C(CC(C)C)NC(=O)[C@H](Cc1cnc[nH]1)NC(=O)[C@H](Cc1ccccc1)NC(=O)OCc1ccccc1)C(C)C)C(=O)N[C@@H](Cc1cnc[nH]1)C(N)=O` (some centres not stated) (Cbz-FH[X1]IH-NH2), which IC50 is on record?
**A.** 2 µM

**Q.** Which IC50 does the source give for `CC[C@H](C)[C@H](NC(=O)CCP(=O)(O)C(CC(C)C)NC(=O)[C@H](Cc1cnc[nH]1)NC(=O)[C@H](Cc1ccccc1)NC(=O)OCc1ccccc1)C(=O)N[C@@H](Cc1cnc[nH]1)C(N)=O` (some centres not stated) (Cbz-FH[X2]IH-NH2) here?
**A.** > 30 µM

**Q.** For `CC[C@H](C)[C@H](NC(=O)CP(=O)(O)C(CC(C)C)NC(=O)[C@H](Cc1cnc[nH]1)NC(=O)[C@H](Cc1ccccc1)NC(=O)OCc1ccccc1)C(=O)N[C@@H](Cc1cnc[nH]1)C(N)=O` (some centres not stated) (Cbz-FH[X3]IH-NH2), which IC50 is on record?
**A.** > 30 µM

**Q.** How did the IC50 turn out when `CC[C@H](C)[C@H](NC(=O)C(CP(=O)(O)C(CC(C)C)NC(=O)[C@H](Cc1cnc[nH]1)NC(=O)[C@H](Cc1ccccc1)NC(=O)OCc1ccccc1)C(C)C)C(=O)N[C@@H](Cc1ccccc1)C(N)=O` (some centres not stated) (Cbz-FH[ξLeuψ(P(O)(OH)CH2)ξVal]IF-NH2) was run?
**A.** 5 µM

**Q.** Which IC50 does the source give for `CC[C@H](C)[C@H](NC(=O)C(CP(=O)(O)C(CC(C)C)NC(=O)[C@H](Cc1c[nH]cn1)NC(=O)[C@H](Cc1ccccc1)NC(=O)OCc1ccccc1)C(C)C)C(=O)NC(CCCN=C(N)N)C(=O)OC(C)(C)C` (some centres not stated) (Cbz-FH[ξLeuψ(P(O)(OH)CH2)ξVal]I[ξR]-OtBu) here?
**A.** > 30 µM

**Q.** How did the IC50 turn out when `CC[C@H](C)[C@H](NC(=O)C(CP(=O)(O)C(CC(C)C)NC(=O)[C@H](Cc1c[nH]cn1)NC(=O)[C@H](Cc1ccccc1)NC(=O)CNC(=O)OCc1ccccc1)C(C)C)C(=O)N[C@@H](Cc1c[nH]cn1)C(N)=O` (some centres not stated) (Cbz-GFH[ξLeuψ(P(O)(OH)CH2)ξVal]IH-NH2) was run?
**A.** 0.8 µM
